Values belong to the compound of their own block, whether it stands above or below them. Calls of active or inactive are those of the source. The calls are words filed in the database; no cut-off is given here.
What was measured:
[1] = biological target: T1, Vascular endothelial growth factor receptor 2 (Homo sapiens, UniProt P35968); assay: Inhibition of human recombinant VEGFR2
HUVEC [2] = assay: Cytotoxicity against HUVEC assessed as decrease in cell viability at 1 to 100 uM after 24 hrs by Hoechst 33258 staining method; format: cell-based; settings: human
In short: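 HUVEC seeded at 20,000 cells/cm²; after 24 h, treated with test agent (0–100 µM) in RPMI 1640 + 2% FCS for 24 h. Cells lysed by freezing at −80 °C, lysates incubated with Hoechst 33258 for 1 h with agitation. Fluorescence read at ex 360/em 460 nm; expressed as % variation vs untreated; mean ± SD, n = 3 in triplicate.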

HUVEC [3] = assay: Cytostatic activity against HUVEC assessed as decrease in metabolic activity after 24 hrs by MTT assay; format: ADME, cell-based, Homo sapiens
In short: (§1)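 Primary HUVEC (passage ≤5) seeded at 20,000 cells/cm² in complete medium; after 24 h, exposed to test agent (0–100 µM) in RPMI 1640 + 2% heat-inactivated FCS for 24 h. MTT 0.4 mg/mL, 37 °C for 3 h; formazan dissolved in DMSO, absorbance read at 570/630 nm. Expressed as % variation vs untreated medium; mean ± SD, n = 3 in triplicate.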

HUVEC [4] = assay: Cytostatic activity against HUVEC assessed as decrease in metabolic activity at 100 uM after 24 hrs by MTT assay relative to control; format: ADME, cell-based; set-up: scale not given: the % may be the effect or the level left; settings: human; in short: as §1
HUVEC [5] = assay: Cytostatic activity against HUVEC assessed as decrease in metabolic activity at 1.5 uM after 24 hrs by MTT assay relative to control; format: ADME, cell-based; set-up: scale not given: the % may be the effect or the level left; settings: human; in short: as §1
HUVEC [6] = assay: cells; settings: Homo sapiens, 24 h
[7] = biological target: Vascular endothelial growth factor receptor 1 (Homo sapiens) (UniProt P17948); assay: Inhibition of VEGFR1 phosphorylation in growth factor-stimulated HUVEC
Chain of Vascular endothelial growth factor receptor 1 (Homo sapiens) (P17948 whole entry): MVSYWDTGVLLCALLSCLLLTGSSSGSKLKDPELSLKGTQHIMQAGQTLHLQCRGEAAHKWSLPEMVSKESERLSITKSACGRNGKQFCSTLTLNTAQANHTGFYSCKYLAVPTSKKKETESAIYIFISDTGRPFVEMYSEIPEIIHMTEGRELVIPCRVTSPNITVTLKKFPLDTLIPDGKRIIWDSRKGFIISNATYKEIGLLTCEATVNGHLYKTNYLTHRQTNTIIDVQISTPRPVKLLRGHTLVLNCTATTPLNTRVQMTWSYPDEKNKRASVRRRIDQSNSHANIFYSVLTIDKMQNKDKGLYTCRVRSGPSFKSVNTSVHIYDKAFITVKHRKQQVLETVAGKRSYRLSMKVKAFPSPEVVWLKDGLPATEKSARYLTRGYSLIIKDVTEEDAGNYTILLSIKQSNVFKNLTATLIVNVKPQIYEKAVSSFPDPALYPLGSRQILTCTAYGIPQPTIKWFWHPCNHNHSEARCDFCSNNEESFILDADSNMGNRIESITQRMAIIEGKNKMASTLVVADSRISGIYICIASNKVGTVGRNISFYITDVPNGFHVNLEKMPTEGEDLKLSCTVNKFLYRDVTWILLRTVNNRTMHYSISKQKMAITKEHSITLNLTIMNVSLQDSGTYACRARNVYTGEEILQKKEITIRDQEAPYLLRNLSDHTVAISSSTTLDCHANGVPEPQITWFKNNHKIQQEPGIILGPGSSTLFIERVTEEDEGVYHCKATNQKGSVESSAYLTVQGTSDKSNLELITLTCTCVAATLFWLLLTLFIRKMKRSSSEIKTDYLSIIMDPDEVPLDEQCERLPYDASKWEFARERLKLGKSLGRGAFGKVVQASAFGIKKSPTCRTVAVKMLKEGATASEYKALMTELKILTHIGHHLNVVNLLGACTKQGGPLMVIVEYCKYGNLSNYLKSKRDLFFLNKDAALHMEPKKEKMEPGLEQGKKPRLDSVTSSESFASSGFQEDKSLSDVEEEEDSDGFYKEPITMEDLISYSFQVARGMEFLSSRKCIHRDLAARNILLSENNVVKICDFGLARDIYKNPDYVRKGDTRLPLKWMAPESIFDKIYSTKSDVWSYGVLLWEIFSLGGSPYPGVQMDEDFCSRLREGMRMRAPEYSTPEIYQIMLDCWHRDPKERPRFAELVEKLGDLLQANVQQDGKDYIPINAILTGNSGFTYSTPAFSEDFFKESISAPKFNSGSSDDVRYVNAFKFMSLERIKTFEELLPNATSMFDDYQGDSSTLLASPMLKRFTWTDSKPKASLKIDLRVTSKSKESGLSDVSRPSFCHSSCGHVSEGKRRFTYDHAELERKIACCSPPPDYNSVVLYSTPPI

[8] = biological target: T2, Ephrin type-A receptor 6 (Homo sapiens) (UniProt Q9UF33); assay: Inhibition of EPHA6 phosphorylation in growth factor-stimulated HUVEC at 3 uM after 24 hrs
T2 sequence (whole entry): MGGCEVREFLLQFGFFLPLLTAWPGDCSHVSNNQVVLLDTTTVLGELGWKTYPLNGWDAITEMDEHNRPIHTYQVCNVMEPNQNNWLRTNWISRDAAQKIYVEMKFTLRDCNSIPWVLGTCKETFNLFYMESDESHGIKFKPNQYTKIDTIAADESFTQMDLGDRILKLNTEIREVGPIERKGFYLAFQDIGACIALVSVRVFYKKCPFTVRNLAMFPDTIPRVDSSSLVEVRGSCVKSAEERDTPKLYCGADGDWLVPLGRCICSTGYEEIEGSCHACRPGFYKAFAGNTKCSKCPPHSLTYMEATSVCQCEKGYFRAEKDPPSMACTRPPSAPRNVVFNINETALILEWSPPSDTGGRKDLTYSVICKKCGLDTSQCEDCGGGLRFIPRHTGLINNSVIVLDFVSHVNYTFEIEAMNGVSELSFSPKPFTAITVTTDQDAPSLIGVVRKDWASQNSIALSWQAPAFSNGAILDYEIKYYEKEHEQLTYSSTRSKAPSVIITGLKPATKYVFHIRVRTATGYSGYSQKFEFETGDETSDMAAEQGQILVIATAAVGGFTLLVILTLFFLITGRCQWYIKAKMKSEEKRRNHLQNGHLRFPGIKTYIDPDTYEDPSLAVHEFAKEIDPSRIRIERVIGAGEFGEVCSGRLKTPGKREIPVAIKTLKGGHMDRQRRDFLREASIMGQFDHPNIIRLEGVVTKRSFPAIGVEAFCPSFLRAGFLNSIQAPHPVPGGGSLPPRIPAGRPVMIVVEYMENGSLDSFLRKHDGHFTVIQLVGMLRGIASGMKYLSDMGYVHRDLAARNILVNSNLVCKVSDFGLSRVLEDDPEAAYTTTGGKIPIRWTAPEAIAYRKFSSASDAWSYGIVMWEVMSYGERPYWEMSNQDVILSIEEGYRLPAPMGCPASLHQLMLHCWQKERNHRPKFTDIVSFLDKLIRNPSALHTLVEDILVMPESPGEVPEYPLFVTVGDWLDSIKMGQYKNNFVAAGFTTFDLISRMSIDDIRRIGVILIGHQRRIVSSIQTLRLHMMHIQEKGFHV

[9] = biological target: Tyrosine-protein kinase transmembrane receptor ROR2 (Homo sapiens) (UniProt Q01974); assay: Inhibition of ROR2 phosphorylation in growth factor-stimulated HUVEC at 3 uM after 24 hrs
[10] = biological target: Tyrosine-protein kinase receptor Tie-1 (Homo sapiens) (UniProt P35590); assay: Inhibition of TIE-1 phosphorylation in growth factor-stimulated HUVEC at 3 uM after 24 hrs
[11] = biological target: Tyrosine-protein kinase receptor UFO (Homo sapiens) (UniProt P30530); assay: Inhibition of AXL phosphorylation in growth factor-stimulated HUVEC at 3 uM after 24 hrs
Chain of Tyrosine-protein kinase receptor UFO (Homo sapiens) (P30530 whole entry): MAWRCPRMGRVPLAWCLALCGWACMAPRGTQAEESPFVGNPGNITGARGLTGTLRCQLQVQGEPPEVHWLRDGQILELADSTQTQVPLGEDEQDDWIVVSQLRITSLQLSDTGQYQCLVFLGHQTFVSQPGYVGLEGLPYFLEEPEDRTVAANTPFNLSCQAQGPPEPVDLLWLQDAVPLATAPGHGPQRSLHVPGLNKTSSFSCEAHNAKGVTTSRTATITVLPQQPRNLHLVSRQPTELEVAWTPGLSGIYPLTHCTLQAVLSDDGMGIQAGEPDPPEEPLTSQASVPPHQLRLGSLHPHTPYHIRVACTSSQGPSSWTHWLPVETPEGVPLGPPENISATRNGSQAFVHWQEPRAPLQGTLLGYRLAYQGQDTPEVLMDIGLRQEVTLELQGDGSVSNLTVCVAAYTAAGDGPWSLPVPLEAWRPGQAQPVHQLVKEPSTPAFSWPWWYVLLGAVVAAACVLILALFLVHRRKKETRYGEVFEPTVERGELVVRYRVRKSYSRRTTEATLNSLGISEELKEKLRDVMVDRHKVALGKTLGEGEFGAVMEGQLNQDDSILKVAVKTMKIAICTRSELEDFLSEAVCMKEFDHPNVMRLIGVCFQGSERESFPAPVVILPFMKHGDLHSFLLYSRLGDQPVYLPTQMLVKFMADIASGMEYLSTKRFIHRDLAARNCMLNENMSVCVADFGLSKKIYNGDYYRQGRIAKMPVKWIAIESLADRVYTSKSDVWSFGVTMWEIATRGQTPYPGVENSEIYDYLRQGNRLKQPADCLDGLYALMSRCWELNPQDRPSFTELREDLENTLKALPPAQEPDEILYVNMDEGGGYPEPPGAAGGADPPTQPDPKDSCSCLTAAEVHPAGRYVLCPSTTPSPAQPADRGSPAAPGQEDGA

[12] = biological target: T3, Tyrosine-protein kinase receptor TYRO3 (Homo sapiens) (UniProt Q06418); assay: Inhibition of DTK phosphorylation in growth factor-stimulated HUVEC at 3 uM after 24 hrs
T3 sequence (whole entry): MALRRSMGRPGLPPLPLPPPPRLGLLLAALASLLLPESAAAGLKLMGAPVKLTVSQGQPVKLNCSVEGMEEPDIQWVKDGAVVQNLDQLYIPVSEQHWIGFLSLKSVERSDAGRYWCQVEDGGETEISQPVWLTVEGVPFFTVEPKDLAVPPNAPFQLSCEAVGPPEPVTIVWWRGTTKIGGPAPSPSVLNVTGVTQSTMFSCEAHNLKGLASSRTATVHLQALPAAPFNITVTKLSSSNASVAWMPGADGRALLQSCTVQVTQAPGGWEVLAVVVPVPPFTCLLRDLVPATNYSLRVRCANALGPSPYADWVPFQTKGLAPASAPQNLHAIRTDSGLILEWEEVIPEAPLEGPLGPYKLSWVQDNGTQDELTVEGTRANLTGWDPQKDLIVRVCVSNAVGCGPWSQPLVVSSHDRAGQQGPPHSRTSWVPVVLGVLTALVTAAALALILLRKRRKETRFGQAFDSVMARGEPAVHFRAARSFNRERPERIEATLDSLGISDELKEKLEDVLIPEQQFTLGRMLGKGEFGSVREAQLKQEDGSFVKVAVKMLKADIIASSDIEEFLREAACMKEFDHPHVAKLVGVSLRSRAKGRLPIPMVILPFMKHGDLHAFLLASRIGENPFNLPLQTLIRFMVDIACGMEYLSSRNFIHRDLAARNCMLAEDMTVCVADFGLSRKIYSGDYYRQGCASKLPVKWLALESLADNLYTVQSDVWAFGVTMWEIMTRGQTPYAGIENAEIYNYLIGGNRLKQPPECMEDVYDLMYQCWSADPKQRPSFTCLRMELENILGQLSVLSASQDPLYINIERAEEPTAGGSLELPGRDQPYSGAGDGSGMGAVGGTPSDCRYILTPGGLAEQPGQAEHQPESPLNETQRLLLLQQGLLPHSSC

[13] = biological target: Epidermal growth factor receptor (Homo sapiens) (UniProt P00533); assay: Inhibition of EGFR phosphorylation in growth factor-stimulated HUVEC at 3 uM after 24 hrs
Chain of Epidermal growth factor receptor (Homo sapiens) (P00533 whole entry): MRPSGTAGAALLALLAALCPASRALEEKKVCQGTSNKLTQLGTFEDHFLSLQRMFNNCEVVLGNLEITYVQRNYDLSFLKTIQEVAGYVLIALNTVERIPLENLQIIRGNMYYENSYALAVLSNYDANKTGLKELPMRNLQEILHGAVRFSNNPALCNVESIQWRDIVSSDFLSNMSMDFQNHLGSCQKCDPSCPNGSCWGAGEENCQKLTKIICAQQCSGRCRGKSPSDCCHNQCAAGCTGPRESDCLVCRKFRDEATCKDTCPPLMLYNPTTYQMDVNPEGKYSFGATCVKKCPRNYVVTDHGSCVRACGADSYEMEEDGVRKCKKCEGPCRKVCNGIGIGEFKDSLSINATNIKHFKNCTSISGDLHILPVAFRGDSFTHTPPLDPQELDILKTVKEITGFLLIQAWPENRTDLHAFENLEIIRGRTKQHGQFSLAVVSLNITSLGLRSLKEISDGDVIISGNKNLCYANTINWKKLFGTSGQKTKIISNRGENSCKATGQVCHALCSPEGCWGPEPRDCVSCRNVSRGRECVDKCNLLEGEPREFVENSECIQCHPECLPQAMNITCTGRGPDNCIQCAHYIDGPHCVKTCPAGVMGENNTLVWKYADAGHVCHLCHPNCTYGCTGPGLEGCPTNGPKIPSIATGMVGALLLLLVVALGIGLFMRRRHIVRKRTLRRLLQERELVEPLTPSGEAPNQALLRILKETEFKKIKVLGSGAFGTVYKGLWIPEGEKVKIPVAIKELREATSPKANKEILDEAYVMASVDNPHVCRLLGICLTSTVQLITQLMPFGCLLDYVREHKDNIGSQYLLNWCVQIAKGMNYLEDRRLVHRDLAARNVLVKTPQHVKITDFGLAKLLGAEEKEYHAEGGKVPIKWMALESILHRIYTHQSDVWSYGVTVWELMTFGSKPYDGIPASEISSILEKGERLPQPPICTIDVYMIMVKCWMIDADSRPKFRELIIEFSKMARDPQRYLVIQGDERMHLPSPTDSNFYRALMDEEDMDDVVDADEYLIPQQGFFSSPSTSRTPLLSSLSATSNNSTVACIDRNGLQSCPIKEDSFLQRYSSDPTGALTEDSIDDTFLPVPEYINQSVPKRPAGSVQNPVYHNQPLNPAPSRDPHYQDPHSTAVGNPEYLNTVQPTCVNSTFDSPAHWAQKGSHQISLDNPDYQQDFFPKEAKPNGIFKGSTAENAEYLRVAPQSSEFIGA

[14] = biological target: T1, Vascular endothelial growth factor receptor 2; assay: Inhibition of VEGFR2 phosphorylation in growth factor-stimulated HUVEC at 3 uM after 24 hrs
[15] = biological target: Vascular endothelial growth factor receptor 1 (Homo sapiens) (UniProt P17948); assay: Inhibition of VEGFR1 phosphorylation in growth factor-stimulated HUVEC at 3 uM after 24 hrs

T1 sequence (P35968 whole entry): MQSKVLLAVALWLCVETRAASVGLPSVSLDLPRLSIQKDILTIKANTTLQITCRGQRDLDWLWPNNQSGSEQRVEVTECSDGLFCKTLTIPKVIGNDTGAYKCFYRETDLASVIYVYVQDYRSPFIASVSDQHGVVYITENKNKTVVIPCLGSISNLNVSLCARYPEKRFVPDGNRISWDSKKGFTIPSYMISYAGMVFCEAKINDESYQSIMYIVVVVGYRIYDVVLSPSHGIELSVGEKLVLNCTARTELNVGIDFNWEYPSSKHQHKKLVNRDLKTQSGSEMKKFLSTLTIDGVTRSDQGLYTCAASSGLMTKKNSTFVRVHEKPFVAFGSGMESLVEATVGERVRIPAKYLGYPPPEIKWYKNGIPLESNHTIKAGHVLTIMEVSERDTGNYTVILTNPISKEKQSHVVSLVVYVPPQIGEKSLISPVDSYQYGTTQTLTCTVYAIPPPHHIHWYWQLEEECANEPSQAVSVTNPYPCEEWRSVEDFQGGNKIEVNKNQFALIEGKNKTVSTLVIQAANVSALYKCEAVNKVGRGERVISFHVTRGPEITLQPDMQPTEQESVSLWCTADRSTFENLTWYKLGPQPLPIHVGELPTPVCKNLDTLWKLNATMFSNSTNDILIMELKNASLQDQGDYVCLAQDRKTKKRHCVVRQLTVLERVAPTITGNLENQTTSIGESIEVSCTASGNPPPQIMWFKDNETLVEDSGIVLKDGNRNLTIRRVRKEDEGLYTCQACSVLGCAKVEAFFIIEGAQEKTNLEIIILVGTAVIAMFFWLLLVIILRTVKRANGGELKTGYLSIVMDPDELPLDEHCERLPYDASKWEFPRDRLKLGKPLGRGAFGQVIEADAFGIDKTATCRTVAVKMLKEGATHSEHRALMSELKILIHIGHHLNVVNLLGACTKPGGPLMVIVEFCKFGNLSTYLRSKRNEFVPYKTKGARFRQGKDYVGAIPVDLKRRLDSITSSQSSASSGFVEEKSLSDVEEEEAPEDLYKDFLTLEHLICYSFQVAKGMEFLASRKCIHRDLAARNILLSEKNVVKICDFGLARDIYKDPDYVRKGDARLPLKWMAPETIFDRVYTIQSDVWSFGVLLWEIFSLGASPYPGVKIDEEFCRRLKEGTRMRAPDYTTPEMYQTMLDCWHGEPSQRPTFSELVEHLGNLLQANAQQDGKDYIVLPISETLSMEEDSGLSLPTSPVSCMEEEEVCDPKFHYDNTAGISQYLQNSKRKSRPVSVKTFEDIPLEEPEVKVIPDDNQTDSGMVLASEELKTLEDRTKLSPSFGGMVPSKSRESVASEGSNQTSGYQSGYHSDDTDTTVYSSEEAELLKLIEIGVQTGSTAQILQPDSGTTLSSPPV

- IC50 [1]: 2.25 µM
SMILES: O=c1[nH]c(CN2CCCCC2)nc2cc(-c3cn(Cc4ccccc4)c4ccccc34)sc12 [listing 1 of 2 here]

SMILES: O=C(O)C(O)C(O)C(=O)O.O=c1[nH]c(CN2CCCCC2)nc2cc(-c3cn(Cc4ccccc4)c4ccccc34)sc12
- Activity (HUVEC [2]): Non-toxic
- EC50 (HUVEC [3]; Homo sapiens, HUVEC): 12 µM
- Activity (HUVEC [3]; human, huvec): Dose-dependent effect
- Activity (HUVEC [4]): 51%
- Activity (HUVEC [5]): 9%
- EC50 (HUVEC [6]): 0.031 µM

- inhibition [7]: Active
SMILES: CCN(CC)CCNC(=O)c1c(C)[nH]c(/C=C2\C(=O)Nc3ccc(F)cc32)c1C [SUNITINIB]
- EC50 (HUVEC [6]): 0.645 µM

- inhibition [8]: Active
- inhibition [9]: Active
- inhibition [10]: Active
- inhibition [11]: Active
- inhibition [12]: Active
- inhibition [13]: Active
- inhibition [14]: Active
- inhibition [15]: Active
SMILES: O=c1[nH]c(CN2CCCCC2)nc2cc(-c3cn(Cc4ccccc4)c4ccccc34)sc12 [listing 2 of 2 here]
